Bioassay records (PubChem BioAssay)
SIRT5 inh = SIRT5 desuccinylase inhibitors, primary screen, biochemical, fluorescence imaging, single point, set 5. NAD-dependent protein deacylase sirtuin-5, mitochondrial (Homo sapiens), Q9NXA8. Purified SirT5, succinyl-peptide AMC, trypsin-coupled fluorescence. inhibition, % at 15 µM. 1.1% of 330,000 active. AID 652115, 2013; in the data active = inhibition above about 15%
Target sequence (Q9NXA8 whole entry, looked up): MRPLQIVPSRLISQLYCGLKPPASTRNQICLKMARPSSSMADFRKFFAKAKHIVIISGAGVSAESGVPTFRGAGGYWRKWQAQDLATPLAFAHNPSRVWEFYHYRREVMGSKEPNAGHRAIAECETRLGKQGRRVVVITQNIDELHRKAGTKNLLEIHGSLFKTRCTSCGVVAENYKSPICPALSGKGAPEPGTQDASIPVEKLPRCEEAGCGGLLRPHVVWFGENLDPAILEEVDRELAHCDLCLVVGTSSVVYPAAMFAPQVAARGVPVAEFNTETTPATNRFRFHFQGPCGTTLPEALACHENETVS
C2C12 statin = suppressors of statin myotoxicity in C2C12 myotubes, primary screen, cell-based, single point, plate reader | 0.78% of 330,000 active | C2C12 myotubes + simvastatin, ATP luminescence, 48 h; scaled: DMSO 0, geranylgeraniol control 100 | rescue of ATP level, % at 7.49 µM;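 active = mean ATP rescue above about 67%, or every replicate alone reaching that limit, limit read from the data, passing the limit was not always enough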;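 also: myotubes were challenged with 10 µM simvastatin during compound exposure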
E-selectin induc = E-selectin induction in HUVECs, primary screen, imaging, HUVEC, immunofluorescence imaging, single point; P16581; normalized: neutral wells 0, TNF-alpha wells 100; activation, % at 7.58 µM; 0.37% of 260,000 active;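 active = mean E-selectin-positive cell signal at least 10% of the positive control, reached in at least 60% of replicates, without over 20% cell loss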
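Test system: HUVEC; input: 3,000 HUVEC/well; measured by: immunofluorescence imaging; read-out: % PE-positive cells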
rRNA inh HTS = reduced GFP signal of wild-type E. coli, primary screen, bacterial rRNA inhibitor project, GFP/RFP fluorescence, OD600, single point; E. coli WT GFP vs humanized-ribosome RFP mutants, 24 h; hits give low values; DMSO median 0, no signal -100; GFP signal change (wild-type ribosome), % (no concentration beside the values); 1.6% of 350,000 active;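 active = significant combined selectivity score with lowered wild-type GFP, culture density cut under 30%, mutant RFP and density less affected; inactive = any of these conditions unmet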
FN deposit inh = inhibitors of fibronectin matrix deposition, primary screen, AH1F cells, Alexa488-fibronectin fluorescence, plate reader; AH1F fibroblasts, overnight; inhibition, % at 12.6 µM; 0.086% of 350,000 active;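 active = mean inhibition across replicates of 30% or more, regardless of how many single replicates reach that level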;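 also: positive control wells lacked labelled fibronectin entirely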
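Measured by – fluorescence 485/525 nm · System – AH1F fibroblast monolayer, labelled fibronectin deposition · Amount – 10000 cells per well · Buffer or medium – serum-reduced DMEM (2% serum) · Doses – single dose, pinned · Also added – fluorescent fibronectin at 24 nM final · Schedule – 1 h cell attachment, overnight exposure to compound and label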
FGF22 binding = binders of human FGF22 protein, primary screen, FGF22 synaptogenesis inhibitor project, biophysical, thermal shift, single point; activity (Tm shift, normalised), % at 9.99 µM; AID 651658, 2012; 1.5% of 340,000 active; recombinant FGF22 thermal shift, SYPRO orange fluorescence; percent of sucrose octasulfate shift, DMSO zero;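 active = mean Tm shift, scaled 0 neutral to 100 positive control, at about 1.3% or above, every replicate too, limit read from the data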
Target sequence (Q9HCT0 whole entry, looked up): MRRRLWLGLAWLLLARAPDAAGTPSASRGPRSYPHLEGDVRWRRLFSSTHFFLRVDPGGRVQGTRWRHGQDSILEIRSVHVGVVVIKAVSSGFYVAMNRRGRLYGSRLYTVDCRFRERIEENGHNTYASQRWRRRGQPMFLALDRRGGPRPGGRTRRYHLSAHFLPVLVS
Starred values were filed as active, the others as inactive; x = no result shown; ! = not confirmed by another sample. A selection: hits, their analogues and other compounds. The true share with any hit is near 4%.

SMILES	SIRT5 inh	C2C12 statin	E-selectin induc	rRNA inh HTS	FN deposit inh	FGF22 binding
C[C@H](CO)N1C[C@H](C)[C@@H](CN(C)S(C)(=O)=O)Oc2ccc(NC(=O)CCCCCC(=O)Nc3ccccc3N)cc2CC1=O	-1.9	6.5	35.8*	7.2	x	0.0
C[C@H](CO)N1C[C@H](C)[C@H](CN(C)Cc2ccccc2)Oc2c(NC(=O)C3CCCCC3)cccc2C1=O	2.0	-20.3	-0.2	-0.2	x	1.0
O=c1nc2cccc3c2=c(/c1=C(\O)c1ccccc1)c1ccccc1c3=O	2.1	x	x	-9.1	2.8	43.8*
CN1/C(=C\C(=O)c2cccc(S(=O)(=O)N3CCCCC3)c2)C(C)(C)c2ccccc21	-0.2	x	-0.1	-26.6	-3.0	43.0*
COCC(=O)N1C[C@H](C)[C@@H](OC)CN(C)C(=O)c2cc(NC(=O)c3cnccn3)ccc2OC[C@H]1C	-4.2	7.0	0.5	2.9	-8.8	0.1
COc1ccccc1-c1ccc([C@H]2[C@@H](CO)N(C(=O)NC3CCCC3)[C@H]2C#N)cc1	2.2	x	0.2	-27.1	3.7	x
Cc1ccc2[nH]cc(CCNC(=O)CN3C(=O)c4ccccc4C3=O)c2c1	-0.9	2.7	x	6.1	-6.7	0.2
Cn1c(-c2csc(-c3ccccc3)n2)n[nH]c1=S	0.1	3.3	x	15.5	-5.2	43.8*
COc1ccc(CN(C)C[C@H]2Oc3c(NC(=O)c4ccc(-c5nccs5)cc4)cccc3C(=O)N([C@@H](C)CO)C[C@@H]2C)cc1	23.7*	11.1	x	-10.3	x	-0.1
COc1ccccc1C(=O)Nc1ccc2c(c1)C(=O)N(C)C[C@H](OC)[C@H](C)CN(C)[C@H](C)CO2	2.2	x	0.7	-6.7	9.1	-0.1
CC1=NOC(=O)/C1=C\c1ccc(-c2ccc(Cl)c(C(=O)O)c2)o1	21.8*	x	-1.9	5.3	0.7	0.2
C[C@@H]1CN([C@@H](C)CO)C(=O)Cc2cc(NC(=O)Cc3cn(C)c4ccccc34)ccc2O[C@H]1CN(C)Cc1ccc(Cl)c(Cl)c1	-1.6	71.8*	2.2	-0.7	x	-0.1
CCOc1ccc(/C(O)=C2/C(=O)C(=O)N(c3ncccn3)C2c2ccc(Cl)cc2)cc1 (centres undefined)	4.2	x	0.9	-31.6*	-4.9	0.0
CCCNC(=O)C[C@H]1CC[C@H]2[C@H](COc3ccc(NC(=O)c4cccc(C(F)(F)F)c4)cc3C(=O)N2C)O1	-0.6	6.5	0.3	-0.8	-16.9	-0.4
CO[C@@H]1CN(C)C(=O)c2ccc(NC(=O)c3ccccc3)cc2OC[C@@H](C)N(CC2CC2)C[C@H]1C	7.4	-0.5	0.0	0.9	-4.2	0.1
COc1ccc(-c2ccc([C@@H]3[C@H]4CN(C(=O)c5ccc6c(c5)OCO6)CCCCN4[C@H]3CO)cc2)cc1	2.5	-19.7	-0.4	-4.9	x	0.2
CC=Cc1ccc2n(c1=O)C[C@@H]1[C@@H](CO)[C@H](C(=O)NCC3CC3)N(C(=O)CC3CC3)[C@H]21 (mixture of isomers)	-6.5	-2.6	-0.2	3.5	x	0.0
O=C(CCC(=O)N1CCN(c2ccc(F)cc2)CC1)N1CCN(c2ccc(F)cc2)CC1	x	-3.9	x	-21.2*	-11.9	-0.1
CC(=O)Nc1ccc(NS(=O)(=O)c2cc(Cl)sc2Cl)cc1	-1.1	-2.6	0.9	-1.5	0.3	-0.2
Cc1ccc2[nH]c(=O)cc(C(=O)OCC(=O)c3ccccc3)c2c1	x	x	x	x	1.4	x
Cc1noc(C)c1S(=O)(=O)Nc1ccc2c(c1)C(=O)N([C@@H](C)CO)C[C@@H](C)[C@@H](CN(C)Cc1ccc(Cl)c(Cl)c1)OCCCC[C@@H](C)O2	17.0*	-109.8	-0.2	-4.7	x	-0.9
Cc1ccc(NC(=O)Nc2ccc(Cl)cn2)cc1	-0.6	x	0.5	8.4	-10.1	0.2
C[C@H](CO)N1C[C@H](C)[C@@H](CN(C)S(=O)(=O)c2cccs2)OCCCC[C@H](C)Oc2ccc(NC(=O)c3ccccc3)cc2C1=O	x	x	3.0	0.2	x	-0.1
O=C(O)[C@@H]1[C@@H](CO)[C@@H]2Cn3c(ccc(C4=CCCCC4)c3=O)[C@@H]2N1C(=O)Cc1cccnc1	-19.1	x	-0.3	1.8	x	x
C[C@@H]1CN([C@@H](C)CO)C(=O)Cc2cc(NC(=O)C3CC3)ccc2O[C@@H]1CN(C)Cc1ccc2c(c1)OCO2	2.7	-44.3	48.8*	1.4	x	-0.2
SMILES	SIRT5 inh	C2C12 statin	E-selectin induc	rRNA inh HTS	FN deposit inh	FGF22 binding
COc1ccccc1-c1cc(C(F)(F)F)nc(S(=O)(=O)CCCC(=O)Nc2cc(C)on2)n1	x	42.1	x	x	x	x
CC(C)S(=O)(=O)c1nsc2nc(=O)c(/C=C3\C=Nc4ccccc43)c(N)n12	6.9	15.4	x	-42.0	-12.0	0.0
CCCNC(=O)N1C[C@@H]2[C@H](c3ccccc31)[C@H](CO)N2Cc1ccc2c(c1)OCO2	2.5	-17.5	-0.5	2.8	x	0.5
Cc1cc(Br)c(NC(=O)COC(=O)CC2CC3CCC2C3)c(Br)c1 (centres undefined)	18.8*	-7.1	0.2	2.3	-2.9	-0.1
CCOC(=O)c1nc(C)sc1-c1ccnn1S(=O)(=O)c1cccc(Cl)c1	-3.4	x	1.3	-28.8*	0.6	-0.1
CN1CCN(NC(=S)NC(C)(C)CC(C)(C)C)CC1	7.1	-11.6	x	9.8	-7.4	42.9*
C[C@@H]1CN([C@@H](C)CO)C(=O)c2cccc(NC(=O)c3ccc(-c4nccs4)cc3)c2O[C@@H]1CN(C)Cc1ccc(-c2ccccc2)cc1	-7.1	-16.0	0.2	-0.4	x	0.0
COC(=O)c1c(C)noc1-c1cc(C)on1	x	101.7*	x	x	x	x
O=C(N[C@@H]1CC[C@@H](CC(=O)N2CCCCC2)O[C@@H]1CO)c1ccc2c(c1)OCO2	4.5	3.4	0.3	-2.4	x	0.0
COc1ccc(S(=O)(=O)Nc2ccc3c(c2)CC(=O)N([C@H](C)CO)C[C@H](C)[C@@H](CN(C)S(=O)(=O)c2cn(C)cn2)O3)cc1	-1.5	12.8	-0.1	0.7	-2.6	-0.2
Cc1noc(C)c1NC(=O)N(C)C[C@H]1OCCCC[C@@H](C)Oc2ccc(NS(=O)(=O)c3ccc(Cl)cc3)cc2C(=O)N([C@H](C)CO)C[C@H]1C	2.3	x	x	-0.6	-0.9	x
Cc1cccc(NC(=O)CN2C(=O)S/C(=C\c3ccc(O)c([N+](=O)[O-])c3)C2=O)c1	0.8	x	x	-12.3	3.9	43.8*
CO[C@H]1CN(C)C(=O)c2ccc(NS(=O)(=O)CC(F)(F)F)cc2OC[C@H](C)N(C)C[C@@H]1C	24.8*	x	0.1	-1.8	14.1	-0.1
O=S(=O)(/C=C/C=C/S(=O)(=O)c1ccccc1)c1ccccc1	-6.1	x	0.5	17.9	33.6*	0.5
COc1cc(C(=O)NCc2ccncc2)cc(OC)c1OC	-3.8	x	x	23.2	x	42.9*
Cc1noc(C)c1S(=O)(=O)Nc1ccc2c(c1)CC(=O)N([C@@H](C)CO)C[C@@H](C)[C@H](CN(C)Cc1ccc(Cl)c(Cl)c1)O2	4.5	19.0	-0.1	-4.3	7.4	-0.3
Cc1ccc(NC(=O)CN2C(=O)S/C(=C\c3ccc(OCC(=O)O)c(Br)c3)C2=O)cc1	17.1*	1.0	0.0	5.6	-1.1	0.0
O=C(Nc1ccc2c(c1)OCCO2)C(=S)NCc1ccccc1	-3.9	x	2.5	-31.8*	-3.0	-0.3
